Measured values as given in ChEMBL document CHEMBL4346654 (Eur J Med Chem, 2019).
≈ marks a conversion by molar mass, not a printed value.

How the values were obtained:
Format in all cases: functional
Streptococcus pyogenes [1] = experiment: Selectivity ratio of MBC to MIC for MLS-resistant Streptococcus pyogenes 01-968 expressing inducible ermB gene
Method in brief: (§1)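 MBC/MIC ratio. MIC was measured by CLSI standard two-fold broth dilution. MBC was measured by transferring samples at 1–8 fold MIC to culture medium and subculturing for 24 h without antibiotic. Isolates were identified by 16S rDNA sequencing.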

Staphylococcus aureus [2] = experiment: Antibacterial activity against MLS-resistant Staphylococcus aureus PU 20 expressing constitutive ermC gene assessed as reduction in microbial growth by CLSI based two-fold broth dilution method
Streptococcus pneumoniae [3] = experiment: Antibacterial activity against Streptococcus pneumoniae 07P390 expressing constitutive ermB gene assessed as reduction in microbial growth by CLSI based two-fold broth dilution method
Streptococcus pneumoniae [4] = experiment: Bactericidal activity against penicillin-susceptible Streptococcus pneumoniae PU 09 expressing mef gene pretreated followed by subculture in absence of compound measured after 24 hrs
Method in brief: (§2)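 Isolates were identified by 16S rDNA sequencing. MIC was determined by CLSI-recommended two-fold broth dilution. For MBC, samples from 1–8 fold MIC were transferred to culture medium and subcultured for 24 h without antibiotic.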

Streptococcus pneumoniae [5] = experiment: Antibacterial activity against penicillin-susceptible Streptococcus pneumoniae PU 09 expressing mef gene assessed as reduction in microbial growth by CLSI based two-fold broth dilution method
Haemophilus influenzae [6] = experiment: Bactericidal activity against azithromycin-susceptible Haemophilus influenzae ATCC 49247 pretreated followed by subculture in absence of compound measured after 24 hrs; method in brief: as §2
Staphylococcus aureus [7] = experiment: Antibacterial activity against MLS-resistant Staphylococcus aureus PU 32 expressing inducible ermA gene assessed as reduction in microbial growth by CLSI based two-fold broth dilution method
Streptococcus pneumoniae [8] = experiment: Selectivity ratio of MBC to MIC for penicillin-susceptible Streptococcus pneumoniae PU 09 expressing mef gene; method in brief: as §2
Staphylococcus aureus [9] = experiment: Bactericidal activity against MLS-resistant Staphylococcus aureus PU 20 expressing constitutive ermC gene pretreated followed by subculture in absence of compound measured after 24 hrs
Method in brief: (§3)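 MBC assay. Following MIC determination by CLSI standard two-fold broth dilution, samples at 1–8 fold MIC were transferred to fresh culture medium. They were subcultured for 24 h without antibiotic. Isolates were identified by 16S rDNA sequencing. S. aureus ATCC 29213 was used as a control strain.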

Haemophilus influenzae [10] = experiment: Antibacterial activity against azithromycin-susceptible Haemophilus influenzae ATCC 49247 assessed as reduction in microbial growth by CLSI based two-fold broth dilution method
Streptococcus pyogenes [11] = experiment: Bactericidal activity against MLS-resistant Streptococcus pyogenes 01-968 expressing inducible ermB gene pretreated followed by subculture in absence of compound measured after 24 hrs; method in brief: as §3
Streptococcus pyogenes [12] = experiment: Antibacterial activity against MLS-resistant Streptococcus pyogenes 01-968 expressing inducible ermB gene assessed as reduction in microbial growth by CLSI based two-fold broth dilution method
Staphylococcus aureus [13] = experiment: Selectivity ratio of MBC to MIC for MLS/methicillin-resistant Staphylococcus aureus PU 32 expressing inducible ermA gene; method in brief: as §1
Streptococcus pneumoniae [14] = experiment: Antibacterial activity against erythromycin-susceptible Streptococcus pneumoniae ATCC49619 assessed as reduction in microbial growth by CLSI based two-fold broth dilution method
Streptococcus pneumoniae [15] = experiment: Bactericidal activity against erythromycin-susceptible Streptococcus pneumoniae ATCC49619 pretreated followed by subculture in absence of compound measured after 24 hrs; method in brief: as §2
Haemophilus influenzae [16] = experiment: Selectivity ratio of MBC to MIC for azithromycin-susceptible Haemophilus influenzae ATCC 49247; method in brief: as §2
Staphylococcus aureus [17] = experiment: Bactericidal activity against MLS/methicillin-resistant Staphylococcus aureus PU 32 expressing inducible ermA gene pretreated followed by subculture in absence of compound measured after 24 hrs; method in brief: as §3
Streptococcus pneumoniae [18] = experiment: Selectivity ratio of MBC to MIC for erythromycin-susceptible Streptococcus pneumoniae ATCC49619; method in brief: as §2
Streptococcus pneumoniae [19] = experiment: Bactericidal activity against Streptococcus pneumoniae 07P390 expressing constitutive ermB gene pretreated followed by subculture in absence of compound measured after 24 hrs; method in brief: as §2

Row | Structure (SMILES) | Selectivity ratio (Streptococcus pyogenes [1]) | MIC (Staphylococcus aureus [2]) | MIC (Streptococcus pneumoniae [3]) | MBC (Streptococcus pneumoniae [4]) | MIC (Streptococcus pneumoniae [5]) | MBC (Haemophilus influenzae [6]) | MIC (Staphylococcus aureus [7]) | Selectivity ratio (Streptococcus pneumoniae [8]) | MBC (Staphylococcus aureus [9]) | MIC (Haemophilus influenzae [10]) | MBC (Streptococcus pyogenes [11]) | MIC (Streptococcus pyogenes [12]) | Selectivity ratio (Staphylococcus aureus [13]) | MIC (Streptococcus pneumoniae [14]) | MBC (Streptococcus pneumoniae [15]) | Selectivity ratio (Haemophilus influenzae [16]) | MBC (Staphylococcus aureus [17]) | Selectivity ratio (Streptococcus pneumoniae [18]) | MBC (Streptococcus pneumoniae [19])
1 | CC[C@H]1OC(=O)[C@@](C)(F)C(=O)[C@H](C)[C@@H](O[C@@H]2O[C@H](C)C[C@H](N(C)C)[C@H]2O)[C@](C)(OC)C[C@@H](C)/C(=N\OC/C=C/c2cncc(N)c2)[C@H](C)[C@H]2OC(=O)O[C@@]21C | >8 | 256 µg/mL | > 32 µg/mL | 1 µg/mL (≈ 1.28 µM) | 1 µg/mL | 16 µg/mL (≈ 20.5 µM) | 0.5 µg/mL | 1 | > 256 µg/mL | 8 µg/mL | > 0.25 µg/mL | 0.031 µg/mL | >8 | 0.125 µg/mL | 0.125 µg/mL (≈ 0.16 µM) | 2 | > 4 µg/mL | 1 | –
2 | CC[C@H]1OC(=O)[C@@](C)(F)C(=O)[C@H](C)[C@@H](O[C@@H]2O[C@H](C)C[C@H](N(C)C)[C@H]2O)[C@](C)(OC)C[C@@H](C)/C(=N\OC/C=C/c2ccc3ncc(C(=O)O)cc3c2)[C@H](C)[C@H]2OC(=O)O[C@@]21C | >8 | > 256 µg/mL | 32 µg/mL | 32 µg/mL (≈ 37.3 µM) | 16 µg/mL | 64 µg/mL (≈ 74.6 µM) | 4 µg/mL | 2 | – | 32 µg/mL | > 0.5 µg/mL | 0.062 µg/mL | >8 | 1 µg/mL | 2 µg/mL (≈ 2.33 µM) | 2 | > 32 µg/mL | 2 | > 32 µg/mL
3 | CC[C@H]1OC(=O)[C@@](C)(F)C(=O)[C@H](C)[C@@H](O[C@@H]2O[C@H](C)C[C@H](N(C)C)[C@H]2O)[C@](C)(OC)C[C@@H](C)/C(=N\OCC#Cc2ccc(N)nc2)[C@H](C)[C@H]2OC(=O)O[C@@]21C | >8 | 256 µg/mL | > 32 µg/mL | 2 µg/mL (≈ 2.57 µM) | 2 µg/mL | 32 µg/mL (≈ 41.2 µM) | 1 µg/mL | 1 | > 256 µg/mL | 16 µg/mL | > 1 µg/mL | 0.125 µg/mL | >8 | 0.25 µg/mL | 0.5 µg/mL (≈ 0.644 µM) | 2 | > 8 µg/mL | 2 | –
4 | CC[C@H]1OC(=O)[C@@](C)(F)C(=O)[C@H](C)[C@@H](O[C@@H]2O[C@H](C)C[C@H](N(C)C)[C@H]2O)[C@](C)(OC)C[C@@H](C)/C(=N\OCC#Cc2cncc(N)c2)[C@H](C)[C@H]2OC(=O)O[C@@]21C | >8 | > 256 µg/mL | > 32 µg/mL | 4 µg/mL (≈ 5.15 µM) | 4 µg/mL | 32 µg/mL (≈ 41.2 µM) | 0.5 µg/mL | 1 | – | 16 µg/mL | > 0.5 µg/mL | 0.062 µg/mL | >8 | 0.25 µg/mL | 0.5 µg/mL (≈ 0.644 µM) | 2 | > 4 µg/mL | 2 | –
5 | CC[C@H]1OC(=O)[C@@](C)(F)C(=O)[C@H](C)[C@@H](O[C@@H]2O[C@H](C)C[C@H](N(C)C)[C@H]2O)[C@](C)(OC)C[C@@H](C)/C(=N\OCC#Cc2cncc(C(N)=O)c2)[C@H](C)[C@H]2OC(=O)O[C@@]21C | >8 | > 256 µg/mL | > 32 µg/mL | 2 µg/mL (≈ 2.48 µM) | 2 µg/mL | 32 µg/mL (≈ 39.8 µM) | 1 µg/mL | 1 | – | 16 µg/mL | > 1 µg/mL | 0.125 µg/mL | >8 | 0.25 µg/mL | 1 µg/mL (≈ 1.24 µM) | 2 | > 8 µg/mL | 4 | –
